Experiments:
Format in all cases: functional
[1] = system: Staphylococcus epidermidis; test: Antimicrobial activity against methicillin-susceptible coagulase-negative Staphylococcus epidermidis assessed as susceptible isolates after 24 hrs by broth microdilution method
Mammaliicoccus sciuri [2] = test: Antimicrobial activity against methicillin-susceptible coagulase-negative Staphylococcus sciuri assessed as resistant isolates after 24 hrs by broth microdilution method
[3] = system: Staphylococcus epidermidis; test: Antimicrobial activity against methicillin-susceptible coagulase-negative Staphylococcus epidermidis assessed as resistant isolates after 24 hrs by broth microdilution method
Staphylococcus hominis [4] = test: Antimicrobial activity against methicillin-susceptible coagulase-negative Staphylococcus hominis assessed as intermediate resistant isolates after 24 hrs by broth microdilution method; settings: pooled result: one value given for 5 cell lines, strains, targets or settings
Staphylococcus hominis [5] = test: Antimicrobial activity against methicillin-susceptible coagulase-negative Staphylococcus hominis assessed as resistant isolates after 24 hrs by broth microdilution method
Staphylococcus hominis [6] = test: Antimicrobial activity against methicillin-resistant coagulase-negative Staphylococcus hominis assessed as susceptible isolates after 24 hrs by broth microdilution method
Mammaliicoccus sciuri [7] = test: Antimicrobial activity against methicillin-resistant coagulase-negative Staphylococcus sciuri after 24 hrs by broth microdilution method
How it was run: (§1)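 Clinical isolates came from blood, body fluids, genital secretions, pus or sputum, identified conventionally or by Vitek. MICs were run by CLSI M7-A6 broth microdilution in Mueller-Hinton broth with 5 × 10^5 CFU/ml inoculum. Agents were twofold serially diluted, starting from 10% DMSO. Drug-free and uninoculated controls were included. Plates were incubated aerobically at 37°C for 24 h; MIC is the lowest concentration giving no visible growth.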

[8] = system: Staphylococcus haemolyticus; test: Bactericidal activity against methicillin-susceptible coagulase-negative Staphylococcus haemolyticus after 24 hrs by plate counting method
How it was run: (§2)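 Clinical staphylococcal isolates from patient body fluids, blood, genital secretions, pus or sputum; species by conventional methods or Vitek. Twofold dilutions in Mueller-Hinton broth, inoculum 5 × 10^5 CFU/ml, 37°C aerobic 24 h (CLSI M7-A6 microdilution). About 100 μl from each well without visible growth spread on MHA; 37°C 24 h. MBC = lowest concentration giving no growth on agar.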

Staphylococcus simulans [9] = test: Antimicrobial activity against methicillin-resistant coagulase-negative Staphylococcus simulans after 24 hrs by broth microdilution method; how it was run: as §1
Mammaliicoccus sciuri [10] = test: Bactericidal activity against methicillin-susceptible coagulase-negative Staphylococcus sciuri after 24 hrs by plate counting method; how it was run: as §2
Staphylococcus hominis [11] = test: Antimicrobial activity against methicillin-resistant coagulase-negative Staphylococcus hominis assessed as resistant isolates after 24 hrs by broth microdilution method
Staphylococcus hominis [12] = test: Bactericidal activity against methicillin-susceptible coagulase-negative Staphylococcus hominis after 24 hrs by plate counting method; how it was run: as §2
Mammaliicoccus sciuri [13] = test: Antimicrobial activity against methicillin-resistant coagulase-negative Staphylococcus sciuri assessed as intermediate resistant isolates after 24 hrs by broth microdilution method
Mammaliicoccus sciuri [14] = test: Antimicrobial activity against methicillin-susceptible coagulase-negative Staphylococcus sciuri assessed as susceptible isolates after 24 hrs by broth microdilution method
How it was run: (§3)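 Clinical isolates from blood, body fluids, pus, sputum or genital secretions, identified conventionally or by Vitek, were tested alongside ATCC 29213 and ATCC 12228 controls. CLSI M7-A6 broth microdilution in Mueller-Hinton broth used twofold dilutions from a 10% DMSO solution and 5 × 10^5 CFU/ml inoculum. Drug-free and uninoculated wells served as controls; incubation was aerobic at 37°C for 24 h. MIC was the lowest concentration with no visible growth.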

[15] = system: Staphylococcus haemolyticus; test: Antimicrobial activity against methicillin-susceptible coagulase-negative Staphylococcus haemolyticus assessed as resistant isolates after 24 hrs by broth microdilution method
[16] = system: Staphylococcus haemolyticus; test: Bactericidal activity against methicillin-resistant coagulase-negative Staphylococcus haemolyticus after 24 hrs by plate counting method
Staphylococcus simulans [17] = test: Antimicrobial activity against methicillin-susceptible coagulase-negative Staphylococcus simulans assessed as susceptible isolates after 24 hrs by broth microdilution method; how it was run: as §3
[18] = system: Staphylococcus haemolyticus; test: Antimicrobial activity against methicillin-resistant coagulase-negative Staphylococcus haemolyticus assessed as susceptible isolates after 24 hrs by broth microdilution method
Staphylococcus simulans [19] = test: Antimicrobial activity against methicillin-resistant coagulase-negative Staphylococcus simulans assessed as susceptible isolates after 24 hrs by broth microdilution method
Staphylococcus simulans [20] = test: Antimicrobial activity against methicillin-resistant coagulase-negative Staphylococcus simulans assessed as intermediate resistant isolates after 24 hrs by broth microdilution method
Staphylococcus simulans [21] = test: Antimicrobial activity against methicillin-susceptible coagulase-negative Staphylococcus simulans assessed as resistant isolates after 24 hrs by broth microdilution method
[22] = system: Staphylococcus epidermidis; test: Antimicrobial activity against methicillin-resistant coagulase-negative Staphylococcus epidermidis assessed as intermediate resistant isolates after 24 hrs by broth microdilution method
Staphylococcus aureus [23] = test: Bactericidal activity against methicillin-resistant Staphylococcus aureus after 24 hrs by plate counting method
[24] = system: Staphylococcus haemolyticus; test: Antimicrobial activity against methicillin-susceptible coagulase-negative Staphylococcus haemolyticus after 24 hrs by broth microdilution method; how it was run: as §1
[25] = system: Staphylococcus epidermidis; test: Antimicrobial activity against methicillin-resistant coagulase-negative Staphylococcus epidermidis after 24 hrs by broth microdilution method; how it was run: as §1
Staphylococcus simulans [26] = test: Bactericidal activity against methicillin-resistant coagulase-negative Staphylococcus simulans after 24 hrs by plate counting method; how it was run: as §2
Staphylococcus simulans [27] = test: Antimicrobial activity against methicillin-susceptible coagulase-negative Staphylococcus simulans after 24 hrs by broth microdilution method; how it was run: as §1
[28] = system: Staphylococcus epidermidis; test: Bactericidal activity against methicillin-susceptible coagulase-negative Staphylococcus epidermidis after 24 hrs by plate counting method; how it was run: as §2
Staphylococcus aureus [29] = test: Antimicrobial activity against methicillin-susceptible Staphylococcus aureus assessed as resistant isolates after 24 hrs by broth microdilution method
[30] = system: Staphylococcus epidermidis; test: Bactericidal activity against methicillin-resistant coagulase-negative Staphylococcus epidermidis after 24 hrs by plate counting method
[31] = system: Staphylococcus haemolyticus; test: Antimicrobial activity against methicillin-susceptible coagulase-negative Staphylococcus haemolyticus assessed as susceptible isolates after 24 hrs by broth microdilution method
Staphylococcus simulans [32] = test: Antimicrobial activity against methicillin-resistant coagulase-negative Staphylococcus simulans assessed as resistant isolates after 24 hrs by broth microdilution method
Mammaliicoccus sciuri [33] = test: Antimicrobial activity against methicillin-susceptible coagulase-negative Staphylococcus sciuri after 24 hrs by broth microdilution method; how it was run: as §1
Mammaliicoccus sciuri [34] = test: Bactericidal activity against methicillin-resistant coagulase-negative Staphylococcus sciuri after 24 hrs by plate counting method; how it was run: as §2
Staphylococcus aureus [35] = test: Antimicrobial activity against methicillin-susceptible Staphylococcus aureus after 24 hrs by broth microdilution method; how it was run: as §1
Staphylococcus aureus [36] = test: Antimicrobial activity against methicillin-resistant Staphylococcus aureus assessed as resistant isolates after 24 hrs by broth microdilution method
[37] = Staphylococcus haemolyticus, 24 h
[38] = Staphylococcus epidermidis, 24 h

CN[C@H](CC(C)C)C(=O)N[C@H]1C(=O)N[C@@H](CC(N)=O)C(=O)N[C@H]2C(=O)N[C@H]3C(=O)N[C@H](C(=O)N[C@H](C(=O)O)c4cc(O)cc(O)c4-c4cc3ccc4O)[C@H](O)c3ccc(c(Cl)c3)Oc3cc2cc(c3O[C@@H]2O[C@H](CO)[C@@H](O)[C@H](O)[C@H]2O[C@H]2C[C@](C)(N)[C@H](O)[C@H](C)O2)Oc2ccc(cc2Cl)[C@H]1O [VANCOMYCIN]
0.25 µg/mL: MIC50 [24] | MIC50 (Staphylococcus simulans [27]) | MIC50 (Mammaliicoccus sciuri [33]) | MIC50 (Staphylococcus aureus [35])
4 µg/mL: MBC90 [8] | MBC90 (Mammaliicoccus sciuri [10]) | MBC90 (Staphylococcus hominis [12]) | MBC90 [16] | MBC90 (Staphylococcus simulans [26]) | MBC90 [28] | MBC90 [30] | MBC90 (Mammaliicoccus sciuri [34])
12%: Activity (Staphylococcus simulans [21])
0.5 µg/mL: MBC [16, 37] | MBC (Staphylococcus aureus [23]; Staphylococcus aureus, 24 h) | MBC (Staphylococcus simulans [26]; Staphylococcus simulans, 24 h) | MBC [30, 38] | MBC (Mammaliicoccus sciuri [34]; Mammaliicoccus sciuri, 24 h) | MIC90 (Staphylococcus aureus [35])
2 µg/mL: MIC90 (Mammaliicoccus sciuri [7]) | MIC90 (Staphylococcus simulans [9]) | MBC50 [16] | MBC90 (Staphylococcus aureus [23]) | MIC90 [25] | MBC50 (Staphylococcus simulans [26]) | MBC50 [30] | MBC50 (Mammaliicoccus sciuri [34])
1 µg/mL: MBC50 [8] | MBC50 (Mammaliicoccus sciuri [10]) | MBC50 (Staphylococcus hominis [12]) | MBC50 (Staphylococcus aureus [23]) | MIC90 [24] | MIC90 (Staphylococcus simulans [27]) | MBC50 [28] | MIC90 (Mammaliicoccus sciuri [33])
100%: Activity [1] | Activity (Staphylococcus hominis [6]) | Activity (Mammaliicoccus sciuri [14]) | Activity (Staphylococcus simulans [17]) | Activity [18] | Activity [31]
0.125 µg/mL: MIC (Mammaliicoccus sciuri [7]) | MIC50 (Mammaliicoccus sciuri [7]) | MBC [8, 37] | MIC (Staphylococcus simulans [9]) | MIC50 (Staphylococcus simulans [9]) | MBC (Mammaliicoccus sciuri [10]; Mammaliicoccus sciuri, 24 h) | MBC (Staphylococcus hominis [12]; Staphylococcus hominis, 24 h) | MIC [25] | MIC50 [25] | MBC [28, 38]
0%: Activity (Mammaliicoccus sciuri [2]) | Activity [3] | Activity (Staphylococcus hominis [4]) | Activity (Staphylococcus hominis [5]) | Activity (Staphylococcus hominis [11]) | Activity (Mammaliicoccus sciuri [13]) | Activity [15] | Activity (Staphylococcus simulans [19]) | Activity (Staphylococcus simulans [20]) | Activity [22] | Activity (Staphylococcus aureus [29]) | Activity (Staphylococcus simulans [32]) | Activity (Staphylococcus aureus [36])

GENTAMICIN
64 µg/mL: MIC90 (Mammaliicoccus sciuri [7]) | MBC90 [8] | MIC90 (Staphylococcus simulans [9]) | MBC90 (Mammaliicoccus sciuri [10]) | MBC90 (Staphylococcus hominis [12]) | MBC50 (Staphylococcus aureus [23]) | MIC90 [25] | MBC90 [28] | MIC90 (Staphylococcus aureus [35])
7%: Activity (Mammaliicoccus sciuri [13]) | Activity (Staphylococcus simulans [19]) | Activity (Staphylococcus simulans [20]) | Activity [22]
128 µg/mL: MBC90 [16] | MBC90 (Staphylococcus aureus [23]) | MBC90 (Staphylococcus simulans [26]) | MBC90 [30] | MBC90 (Mammaliicoccus sciuri [34])
4 µg/mL: MIC50 (Staphylococcus aureus [35])
63%: Activity (Staphylococcus aureus [36])
73%: Activity [1] | Activity (Mammaliicoccus sciuri [14]) | Activity (Staphylococcus simulans [17]) | Activity [31]
32 µg/mL: MIC90 [24] | MIC90 (Staphylococcus simulans [27]) | MIC90 (Mammaliicoccus sciuri [33])
0.25 µg/mL: MBC [8] | MBC (Mammaliicoccus sciuri [10]) | MBC (Staphylococcus hominis [12]) | MBC [16] | MBC (Staphylococcus simulans [26]) | MBC [28] | MBC [30] | MBC (Mammaliicoccus sciuri [34])
0.125 µg/mL: MIC50 [24] | MIC50 (Staphylococcus simulans [27]) | MIC50 (Mammaliicoccus sciuri [33])
45%: Activity (Staphylococcus hominis [6]) | Activity [18]
48%: Activity (Staphylococcus hominis [11]) | Activity (Staphylococcus aureus [29]) | Activity (Staphylococcus simulans [32])
1 µg/mL: MBC50 [8] | MBC50 (Mammaliicoccus sciuri [10]) | MBC50 (Staphylococcus hominis [12]) | MBC50 [28]
0%: Activity (Staphylococcus hominis [4])
8 µg/mL: MIC50 (Mammaliicoccus sciuri [7]) | MIC50 (Staphylococcus simulans [9]) | MBC50 [16] | MIC50 [25] | MBC50 (Staphylococcus simulans [26]) | MBC50 [30] | MBC50 (Mammaliicoccus sciuri [34])
27%: Activity (Mammaliicoccus sciuri [2]) | Activity [3] | Activity (Staphylococcus hominis [5]) | Activity [15] | Activity (Staphylococcus simulans [21])
2 µg/mL: MBC (Staphylococcus aureus [23])

— ChEMBL document CHEMBL1649231, “In vitro activities of panduratin A against clinical Staphylococcus strains” (2009)
